Measured values: ChEMBL document CHEMBL1129042, “Discovery of novel retinoic acid receptor agonists having potent antiproliferative activity in cervical cancer cells” (J Med Chem, 1996)

Tests used:
[1] = target: T1, Retinoic acid receptor alpha (Homo sapiens) (UniProt P10276); assay: Percent transcriptional activation relative to ATRA in CV-1 cells expressing Retinoic acid receptor RAR alpha; format: functional, cell-based
T1 sequence (whole entry): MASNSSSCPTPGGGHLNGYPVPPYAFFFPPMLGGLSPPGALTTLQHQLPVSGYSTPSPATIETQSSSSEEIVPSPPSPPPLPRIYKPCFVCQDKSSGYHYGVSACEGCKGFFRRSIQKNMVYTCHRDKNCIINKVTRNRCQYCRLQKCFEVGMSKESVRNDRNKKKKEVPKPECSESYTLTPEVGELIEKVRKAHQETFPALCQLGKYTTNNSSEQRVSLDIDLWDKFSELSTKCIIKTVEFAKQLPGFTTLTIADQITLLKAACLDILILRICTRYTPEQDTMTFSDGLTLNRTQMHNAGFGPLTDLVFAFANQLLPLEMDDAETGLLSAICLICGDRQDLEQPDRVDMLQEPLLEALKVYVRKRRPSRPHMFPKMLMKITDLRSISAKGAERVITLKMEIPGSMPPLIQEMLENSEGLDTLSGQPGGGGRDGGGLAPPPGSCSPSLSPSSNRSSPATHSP
Outline: (§1)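 Cotransfection transactivation assay in CV-1 cells. Full dose-response curves ran from 10^-12 to 10^-5 M. Efficacy is expressed as percent of the ATRA response, with ATRA set at 100%. Values are mean ± SEM of at least three separate experiments, each with triplicate determinations.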

[2] = target: T2, Retinoic acid receptor RXR-beta (Homo sapiens) (UniProt P28702); assay: Percent transcriptional activation relative to ATRA in CV-1 cells expressing Retinoid X receptor RXR beta; format: functional, cell-based; outline: as §1
T2 sequence (whole entry): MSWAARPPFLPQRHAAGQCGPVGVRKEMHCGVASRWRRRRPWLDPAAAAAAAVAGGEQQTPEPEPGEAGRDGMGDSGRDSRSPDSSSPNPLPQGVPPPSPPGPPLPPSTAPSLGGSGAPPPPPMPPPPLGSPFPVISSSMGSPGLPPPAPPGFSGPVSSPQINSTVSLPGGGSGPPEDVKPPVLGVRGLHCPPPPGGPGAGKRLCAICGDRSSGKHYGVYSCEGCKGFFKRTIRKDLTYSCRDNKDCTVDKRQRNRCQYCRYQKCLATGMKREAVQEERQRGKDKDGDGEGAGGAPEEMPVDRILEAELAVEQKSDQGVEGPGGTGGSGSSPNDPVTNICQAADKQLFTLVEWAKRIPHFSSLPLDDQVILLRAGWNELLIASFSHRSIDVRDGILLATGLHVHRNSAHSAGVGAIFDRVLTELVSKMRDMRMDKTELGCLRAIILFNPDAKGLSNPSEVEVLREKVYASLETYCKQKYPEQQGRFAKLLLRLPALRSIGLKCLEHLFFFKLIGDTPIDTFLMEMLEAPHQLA

[3] = target: T3, Retinoic acid receptor gamma (Homo sapiens) (UniProt P13631); assay: Percent transcriptional activation relative to ATRA in CV-1 cells expressing Retinoic acid receptor RAR gamma; format: functional, cell-based; outline: as §1
T3 sequence (whole entry): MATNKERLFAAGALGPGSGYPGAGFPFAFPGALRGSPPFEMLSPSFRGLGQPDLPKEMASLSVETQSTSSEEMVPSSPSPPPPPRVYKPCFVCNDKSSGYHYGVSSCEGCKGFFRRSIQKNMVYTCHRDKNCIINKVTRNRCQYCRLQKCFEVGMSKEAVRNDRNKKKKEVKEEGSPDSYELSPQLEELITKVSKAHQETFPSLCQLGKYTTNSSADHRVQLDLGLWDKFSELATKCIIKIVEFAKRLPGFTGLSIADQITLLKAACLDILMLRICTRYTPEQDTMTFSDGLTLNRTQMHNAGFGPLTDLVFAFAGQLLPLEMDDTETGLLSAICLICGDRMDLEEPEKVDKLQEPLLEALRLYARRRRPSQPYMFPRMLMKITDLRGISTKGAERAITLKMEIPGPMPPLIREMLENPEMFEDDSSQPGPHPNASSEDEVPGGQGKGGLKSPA

[4] = target: T4, Retinoic acid receptor RXR-beta (Homo sapiens, UniProt P28702); assay: Inhibition of [3H]9-cis-RA binding to Retinoid X receptor RXR beta
T4 sequence (P28702 whole entry): T2 sequence (whole entry)

[5] = target: T5, Retinoic acid receptor beta (Homo sapiens, UniProt P10826); assay: Transcriptional activation in CV-1 cells expressing Retinoic acid receptor RAR beta; format: functional, cell-based
T5 sequence (P10826 whole entry): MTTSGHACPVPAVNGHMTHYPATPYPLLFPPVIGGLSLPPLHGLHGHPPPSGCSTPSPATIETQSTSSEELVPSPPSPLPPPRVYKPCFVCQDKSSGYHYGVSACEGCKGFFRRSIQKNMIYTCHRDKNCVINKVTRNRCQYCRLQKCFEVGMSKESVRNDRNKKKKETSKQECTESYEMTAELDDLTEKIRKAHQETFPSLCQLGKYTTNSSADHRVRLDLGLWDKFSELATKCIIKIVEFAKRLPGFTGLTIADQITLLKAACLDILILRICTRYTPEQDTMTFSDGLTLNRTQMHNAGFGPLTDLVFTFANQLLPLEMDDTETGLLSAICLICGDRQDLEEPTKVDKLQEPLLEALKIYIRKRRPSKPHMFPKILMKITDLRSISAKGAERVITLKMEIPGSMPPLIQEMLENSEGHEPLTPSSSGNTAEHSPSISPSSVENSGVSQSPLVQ

[6] = target: T4, Retinoic acid receptor RXR-beta; assay: Transcriptional activation in CV-1 cells expressing Retinoid X receptor RXR beta; format: functional, cell-based
[7] = target: T5, Retinoic acid receptor beta; assay: Inhibition of [3H]ATRA binding to Retinoic acid receptor RAR beta
[8] = target: T6, Retinoic acid receptor alpha (Homo sapiens, UniProt P10276); assay: Inhibition of [3H]ATRA binding to Retinoic acid receptor RAR alpha
T6 sequence (P10276 whole entry): T1 sequence (whole entry)

[9] = target: T7, Retinoic acid receptor RXR-gamma (Homo sapiens, UniProt P48443); assay: Inhibition of [3H]9-cis-RA binding to Retinoid X receptor RXR gamma
T7 sequence (P48443 whole entry): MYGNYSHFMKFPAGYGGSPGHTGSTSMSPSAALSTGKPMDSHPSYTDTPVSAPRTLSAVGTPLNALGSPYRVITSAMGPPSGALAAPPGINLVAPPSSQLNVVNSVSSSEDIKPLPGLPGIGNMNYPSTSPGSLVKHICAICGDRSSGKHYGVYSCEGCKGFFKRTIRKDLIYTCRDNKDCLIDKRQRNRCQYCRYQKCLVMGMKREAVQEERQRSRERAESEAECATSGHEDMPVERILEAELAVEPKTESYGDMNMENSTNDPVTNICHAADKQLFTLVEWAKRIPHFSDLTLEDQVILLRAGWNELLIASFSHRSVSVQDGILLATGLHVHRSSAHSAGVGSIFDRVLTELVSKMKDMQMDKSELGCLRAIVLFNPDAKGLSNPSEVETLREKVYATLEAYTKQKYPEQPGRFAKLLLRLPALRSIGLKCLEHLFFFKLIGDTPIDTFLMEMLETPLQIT

[10] = target: T6, Retinoic acid receptor alpha; assay: Transcriptional activation in CV-1 cells expressing Retinoic acid receptor RAR alpha; format: functional, cell-based
[11] = target: T8, Retinoic acid receptor RXR-alpha (Homo sapiens, UniProt P19793); assay: Inhibition of [3H]9-cis-RA binding to Retinoid X receptor RXR alpha
T8 sequence (P19793 whole entry): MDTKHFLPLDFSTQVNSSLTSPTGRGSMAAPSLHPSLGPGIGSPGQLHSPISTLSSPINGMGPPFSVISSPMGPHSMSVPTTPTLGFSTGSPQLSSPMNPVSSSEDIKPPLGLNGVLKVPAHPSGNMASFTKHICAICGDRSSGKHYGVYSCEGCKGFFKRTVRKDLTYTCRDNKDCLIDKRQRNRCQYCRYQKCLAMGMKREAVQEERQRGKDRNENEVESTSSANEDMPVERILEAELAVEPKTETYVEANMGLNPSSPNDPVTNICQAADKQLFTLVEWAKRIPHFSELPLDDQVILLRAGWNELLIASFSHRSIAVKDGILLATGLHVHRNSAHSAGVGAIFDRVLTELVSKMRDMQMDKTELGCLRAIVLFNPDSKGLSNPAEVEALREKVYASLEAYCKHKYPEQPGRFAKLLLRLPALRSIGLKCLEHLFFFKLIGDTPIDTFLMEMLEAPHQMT

[12] = target: T7, Retinoic acid receptor RXR-gamma; assay: Transcriptional activation in CV-1 cells expressing Retinoid X receptor RXR gamma; format: functional, cell-based
[13] = target: T8, Retinoic acid receptor RXR-alpha; assay: Transcriptional activation in CV-1 cells expressing Retinoid X receptor RXR alpha; format: functional, cell-based
[14] = target: T8, Retinoic acid receptor RXR-alpha; assay: Transcriptional activation in CV-1 cells expressing Retinoid X receptor RXR alpha; Not active; format: functional, cell-based
[15] = target: T7, Retinoic acid receptor RXR-gamma; assay: Transcriptional activation in CV-1 cells expressing Retinoid X receptor RXR gamma; Not active; format: functional, cell-based

| SMILES | Efficacy [1] | Efficacy [2] | Efficacy [3] | Ki [4] | EC50 [5] | EC50 [6] | Ki [7] | Ki [8] | Ki [9] | Ki [11] | also measured |
| --- | --- | --- | --- | --- | --- | --- | --- | --- | --- | --- | --- |
| CC1=C(/C=C/C(C)=C/C=C/C(C)=C/C(=O)O)C(C)(C)CCC1 | 100% | 100% | 100% |  |  |  |  |  |  |  |  |
| CC1=C(/C=C/C(C)=C\C=C\C(C)=C\C(=O)O)C(C)(C)CCC1 | 81% | 128% | 93% |  |  |  |  |  |  |  |  |
| CC(/C=C/C=C(\C)c1cc(C(C)(C)C)cc(C(C)(C)C)c1)=C\C(=O)O (stereo in doubt; form 1) [listing 1 of 2 here] |  |  |  | 10.2 nM | 24 nM | 87 nM | 90 nM | 63.5 nM | 9.3 nM | 4.6 nM | EC50 [10]: 65 nM; EC50 [12]: 77 nM; EC50 [13]: 134 nM |
| CC(/C=C/C=C(\C)c1cc(C(C)(C)C)cc(C(C)(C)C)c1)=C\C(=O)O (stereo in doubt; form 1) [listing 2 of 2 here] | 39% | 27% | 58% |  |  |  |  |  |  |  |  |

The next lines start with results.

| Efficacy [1] | Efficacy [2] | Efficacy [3] | Ki [4] | EC50 [5] | EC50 [6] | Ki [7] | Ki [8] | Ki [9] | Ki [11] | SMILES | also measured |
| --- | --- | --- | --- | --- | --- | --- | --- | --- | --- | --- | --- |
|  |  |  | 560 nM | 2.2 nM | Not Active | 0.7 nM | 1.1 nM | 320 nM | 223 nM | CC(/C=C/C=C(\C)c1cc(C(C)(C)C)cc(C(C)(C)C)c1)=C\C(=O)O (stereo in doubt; form 2) [listing 1 of 2 here] | EC50 [14]: Not Active; EC50 [15]: Not Active |
| 31% |  | 48% |  |  |  |  |  |  |  | CC(/C=C/C=C(\C)c1cc(C(C)(C)C)cc(C(C)(C)C)c1)=C\C(=O)O (stereo in doubt; form 2) [listing 2 of 2 here] |  |
